The source made the active and inactive calls. The calls are words filed in the database; no cut-off is given here.
Columns and labels:
[1] = target: Presenilin-1 (Homo sapiens) (UniProt P49768); test: Inhibition of PS1 PSase activity in human HeLa cells assessed as accumulation of full length protein at 1 to 10 uM after 4 days by Western blot analysis; type: cell-based
Summary of the method: (§1)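 HeLa cells treated 4 days at 1, 3 or 10 µM, with DMSO vehicle as control. Lysis in RIPA buffer; 15 µg lysate run on 12% Bis-Tris gel in MES buffer. Western blot with anti PS1-NTF antibody, scoring full-length PS1 and PS1-NTF bands.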

[2] = target: Gamma-secretase subunit PEN-2 (Homo sapiens) (UniProt Q9NZ42); test: Binding affinity to Pen-2 in human HeLa cell membrane by photolabelling assay; type: cell membranes
Summary of the method: (§2)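 Photolabelling: 600 µg HeLa cell membrane diluted in PBS, preincubated with 2 µM CBAP or vehicle for 15 min at 37 °C. Then 20 nM probe for 1 h at 37 °C and UV irradiation (350 nm) for 45 min. Membranes pelleted and clicked to biotin azide (1 h, RT). Streptavidin pull-down overnight at 4 °C, biotin elution, Western blot with the relevant subunit antibody.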

Gamma-secretase [3] = test: Inhibition of gamma-secretase (unknown origin) using Notch1 substrate assessed as Notch1-NICD production; type: protein-complex assay, Homo sapiens
HeLa [4] = test: Binding affinity to Signal peptide peptidase in human HeLa cell membrane by photolabelling assay; type: cell membranes; summary of the method: as §2
Gamma-secretase [5] = test: Inhibition of gamma-secretase (unknown origin) expressed in CHO cells transfected with APP assessed as amyloid-beta42 production by cell based assay; parameters: species or system Homo sapiens
[6] = target: Presenilin-1 (Homo sapiens) (UniProt P49768); test: Binding affinity to PS1-NTF in human HeLa cell membrane by photolabelling assay; type: cell membranes; summary of the method: as §2
[7] = target: Presenilin-1 (Homo sapiens) (UniProt P49768); test: Binding affinity to PS1-CTF in human HeLa cell membrane by photolabelling assay; type: cell membranes; summary of the method: as §2
Gamma-secretase [8] = test: Inhibition of gamma-secretase (unknown origin) using APP substrate assessed as amyloid-beta40 production; type: protein-complex assay, Homo sapiens
HeLa [9] = test: Binding affinity to Aph-1 in human HeLa cell membrane by photolabelling assay; type: cell membranes; summary of the method: as §2
Nicastrin (Homo sapiens) = Nicastrin (Homo sapiens) (UniProt Q92542); test: Binding affinity to nicastrin in human HeLa cell membrane by photolabelling assay; type: cell membranes; summary of the method: as §2
[10] = target: Presenilin-1 (Homo sapiens) (UniProt P49768); test: Inhibition of PS1 PSase activity in human HeLa cells assessed as complete depletion of PS1-NTF protein at 1 to 10 uM after 4 days by Western blot analysis relative to control; type: cell-based; summary of the method: as §1

Sequence of Nicastrin (Homo sapiens) (Q92542 whole entry): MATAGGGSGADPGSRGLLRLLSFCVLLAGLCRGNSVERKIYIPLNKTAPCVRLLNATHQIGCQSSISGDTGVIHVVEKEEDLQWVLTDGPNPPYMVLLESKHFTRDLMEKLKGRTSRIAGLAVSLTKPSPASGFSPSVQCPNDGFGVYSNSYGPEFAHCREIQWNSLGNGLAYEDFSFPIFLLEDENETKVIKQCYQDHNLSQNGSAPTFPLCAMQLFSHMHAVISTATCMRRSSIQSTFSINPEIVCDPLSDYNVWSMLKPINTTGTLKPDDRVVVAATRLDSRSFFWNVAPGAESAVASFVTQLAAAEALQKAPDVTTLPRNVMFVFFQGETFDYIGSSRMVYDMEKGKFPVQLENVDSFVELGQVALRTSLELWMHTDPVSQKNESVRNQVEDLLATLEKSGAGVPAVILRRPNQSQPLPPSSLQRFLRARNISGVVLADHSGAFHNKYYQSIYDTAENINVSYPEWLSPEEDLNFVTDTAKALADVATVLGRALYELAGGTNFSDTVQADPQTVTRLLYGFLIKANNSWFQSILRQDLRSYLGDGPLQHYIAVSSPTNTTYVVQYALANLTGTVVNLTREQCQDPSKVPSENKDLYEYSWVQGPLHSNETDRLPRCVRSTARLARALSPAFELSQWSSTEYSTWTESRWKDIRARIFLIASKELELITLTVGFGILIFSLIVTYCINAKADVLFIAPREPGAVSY
Sequence of Gamma-secretase subunit PEN-2 (Homo sapiens) (Q9NZ42 whole entry): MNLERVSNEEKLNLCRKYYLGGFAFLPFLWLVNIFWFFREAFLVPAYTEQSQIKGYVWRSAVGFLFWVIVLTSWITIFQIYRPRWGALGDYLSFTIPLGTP

Row | SMILES | inhibition [1] | Activity [2] | IC50 (Gamma-secretase [3]) [nM] | Activity (HeLa [4]) | IC50 (Gamma-secretase [5]) [nM] | Activity [6] | Activity [7] | IC50 (Gamma-secretase [8]) [nM] | Activity (HeLa [9]) | Activity (Nicastrin (Homo sapiens)) | inhibition [10]
1 | CC(C)C[C@H](NC(=O)[C@H](Cc1ccccc1)C[C@@H](O)[C@H](Cc1ccccc1)NC(=O)OC(C)(C)C)C(=O)N[C@@H](Cc1ccccc1)C(N)=O | inactive |  |  |  |  |  |  |  |  |  | 
2 | C[C@H](NC(=O)[C@H](Cc1ccccc1)C[C@@H](O)[C@H](Cc1ccccc1)NC(=O)OC(C)(C)C)C(=O)N[C@@H]1N=C(C2CCCCC2)c2ccccc2NC1=O | Active | inactive | 0.56 | Active | 28 | Active | inactive | 0.7 | inactive | inactive | Active
3 | C#CCOc1ccc(C(=O)c2ccc(C(=O)N[C@@H](Cc3ccccc3)[C@H](O)C[C@@H](Cc3ccccc3)C(=O)N[C@@H](C)C(=O)N[C@@H]3N=C(C4CCCCC4)c4ccccc4NC3=O)cc2)cc1 | Active | inactive | 1 | Active | 20 | Active | inactive | 0.91 | inactive | inactive | 

From ChEMBL document CHEMBL3132746, “Development of CBAP-BPyne, a probe for γ-secretase and presenilinase” (Medchemcomm, 2014)
